As a reminder, the inhibition is how much of the control response was suppressed.

The target of assay [1] is cAMP-dependent protein kinase catalytic subunit alpha (Homo sapiens) (UniProt P17612). As to the kind of experiment: Inhibition of human recombinant PKACalpha at 40 nM in presence of ATP by radiometric assay relative to control.
In assay [2] the target is Serine/threonine-protein kinase PAK 2 (Homo sapiens) (UniProt Q13177). As to the kind of experiment: Inhibition of human recombinant PAK2 at 40 nM in presence of ATP by radiometric assay relative to control.
Chain of Serine/threonine-protein kinase PAK 2 (Homo sapiens) (Q13177 whole entry): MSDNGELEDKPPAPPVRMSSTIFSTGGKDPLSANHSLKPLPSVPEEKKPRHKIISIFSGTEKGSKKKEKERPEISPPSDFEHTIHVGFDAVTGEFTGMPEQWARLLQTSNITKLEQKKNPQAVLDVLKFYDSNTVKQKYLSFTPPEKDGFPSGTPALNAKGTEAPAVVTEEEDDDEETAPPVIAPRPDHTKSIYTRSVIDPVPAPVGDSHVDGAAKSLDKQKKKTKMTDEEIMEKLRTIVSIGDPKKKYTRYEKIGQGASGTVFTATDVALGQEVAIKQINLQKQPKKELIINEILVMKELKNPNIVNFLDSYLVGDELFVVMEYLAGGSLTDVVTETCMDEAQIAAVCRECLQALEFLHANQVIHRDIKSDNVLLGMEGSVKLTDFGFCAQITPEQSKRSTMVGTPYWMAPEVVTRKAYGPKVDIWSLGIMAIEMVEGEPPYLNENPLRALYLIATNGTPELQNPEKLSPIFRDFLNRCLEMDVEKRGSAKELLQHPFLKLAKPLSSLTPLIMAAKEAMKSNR
Assay [3] has as its target Tyrosine-protein kinase Yes (Homo sapiens) (UniProt P07947). As to the kind of experiment: Inhibition of human recombinant YES at 40 nM related to control ULK1.
In assay [4] the target is Mitogen-activated protein kinase 1 (Homo sapiens) (UniProt P28482). Description: Inhibition of human recombinant Erk2 at 40 nM related to control ULK1.
Assay [5] addresses T1, Aurora kinase A (Homo sapiens) (UniProt O14965).
T1 sequence (whole entry): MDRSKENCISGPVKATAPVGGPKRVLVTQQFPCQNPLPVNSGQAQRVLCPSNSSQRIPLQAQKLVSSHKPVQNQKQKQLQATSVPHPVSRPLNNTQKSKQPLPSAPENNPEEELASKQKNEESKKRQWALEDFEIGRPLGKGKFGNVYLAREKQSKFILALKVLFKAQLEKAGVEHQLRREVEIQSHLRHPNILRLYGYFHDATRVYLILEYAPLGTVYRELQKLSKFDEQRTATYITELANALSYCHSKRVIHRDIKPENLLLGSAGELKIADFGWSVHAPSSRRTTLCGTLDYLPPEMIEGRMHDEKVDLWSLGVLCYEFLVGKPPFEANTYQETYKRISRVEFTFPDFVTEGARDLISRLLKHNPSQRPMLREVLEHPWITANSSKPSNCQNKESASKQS
As to the kind of experiment: Inhibition of human recombinant AurA at 40 nM in presence of ATP by radiometric assay relative to control. The gist of the method:
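Panel of 327 recombinant human kinases, each assayed in vitro by radiometric activity assay in duplicate at a single inhibitor concentration per compound, chosen with reference to its ULK1 inhibition. Activity remaining was expressed as percent of vehicle control, and percent inhibition was calculated as 100 minus percent activity remaining.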

For assay [6], the target named is [Pyruvate dehydrogenase (acetyl-transferring)] kinase isozyme 4, mitochondrial (Homo sapiens) (UniProt Q16654). Description: Inhibition of human recombinant PDHK4 at 40 nM related to control ULK1.
Chain of [Pyruvate dehydrogenase (acetyl-transferring)] kinase isozyme 4, mitochondrial (Homo sapiens) (Q16654 whole entry, looked up): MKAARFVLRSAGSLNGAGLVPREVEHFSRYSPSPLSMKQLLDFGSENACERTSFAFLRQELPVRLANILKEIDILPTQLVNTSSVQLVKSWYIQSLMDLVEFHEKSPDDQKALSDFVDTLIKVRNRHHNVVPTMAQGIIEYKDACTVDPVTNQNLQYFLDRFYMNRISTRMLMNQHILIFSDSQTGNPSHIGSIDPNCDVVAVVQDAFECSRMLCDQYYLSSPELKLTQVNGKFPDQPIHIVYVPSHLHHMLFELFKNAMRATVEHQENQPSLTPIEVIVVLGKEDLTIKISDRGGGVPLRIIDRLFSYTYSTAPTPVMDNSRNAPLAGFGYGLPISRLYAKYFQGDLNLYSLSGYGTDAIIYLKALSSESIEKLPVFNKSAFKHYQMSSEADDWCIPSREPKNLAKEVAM
Assay [7] has as its target T2, Ephrin type-B receptor 3 (Homo sapiens) (UniProt P54753).
T2 sequence (whole entry): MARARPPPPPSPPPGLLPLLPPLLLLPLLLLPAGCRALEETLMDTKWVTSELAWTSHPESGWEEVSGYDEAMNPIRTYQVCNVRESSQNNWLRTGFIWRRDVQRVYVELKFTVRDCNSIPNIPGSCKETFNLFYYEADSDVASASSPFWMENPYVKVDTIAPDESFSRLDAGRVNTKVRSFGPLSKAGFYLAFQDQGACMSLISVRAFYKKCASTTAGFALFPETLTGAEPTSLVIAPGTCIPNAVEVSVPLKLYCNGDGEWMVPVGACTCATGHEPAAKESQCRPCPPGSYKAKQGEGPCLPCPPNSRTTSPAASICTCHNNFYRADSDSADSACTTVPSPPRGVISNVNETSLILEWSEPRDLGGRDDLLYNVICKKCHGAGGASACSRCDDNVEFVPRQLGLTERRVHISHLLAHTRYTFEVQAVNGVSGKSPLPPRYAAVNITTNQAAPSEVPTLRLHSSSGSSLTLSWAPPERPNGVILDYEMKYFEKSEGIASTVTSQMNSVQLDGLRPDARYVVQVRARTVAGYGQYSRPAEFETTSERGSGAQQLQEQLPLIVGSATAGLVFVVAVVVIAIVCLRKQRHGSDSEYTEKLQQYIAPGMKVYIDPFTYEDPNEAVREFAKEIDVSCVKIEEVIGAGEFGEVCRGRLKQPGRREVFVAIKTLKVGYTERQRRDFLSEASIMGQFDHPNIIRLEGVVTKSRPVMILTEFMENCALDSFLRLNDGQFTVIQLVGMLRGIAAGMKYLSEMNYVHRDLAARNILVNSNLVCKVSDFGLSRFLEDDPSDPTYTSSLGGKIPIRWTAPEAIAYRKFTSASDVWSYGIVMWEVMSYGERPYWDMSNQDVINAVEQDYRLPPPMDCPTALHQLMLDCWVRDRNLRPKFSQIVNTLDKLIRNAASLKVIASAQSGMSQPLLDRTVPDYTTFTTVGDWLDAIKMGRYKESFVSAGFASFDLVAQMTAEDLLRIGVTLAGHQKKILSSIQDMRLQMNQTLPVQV
As to the kind of experiment: Inhibition of human recombinant EphB3 at 500 nM related to control ULK1.

In assay [8] the target is T3, Serine/threonine-protein kinase Chk1 (Homo sapiens) (UniProt O14757).
T3 sequence (whole entry): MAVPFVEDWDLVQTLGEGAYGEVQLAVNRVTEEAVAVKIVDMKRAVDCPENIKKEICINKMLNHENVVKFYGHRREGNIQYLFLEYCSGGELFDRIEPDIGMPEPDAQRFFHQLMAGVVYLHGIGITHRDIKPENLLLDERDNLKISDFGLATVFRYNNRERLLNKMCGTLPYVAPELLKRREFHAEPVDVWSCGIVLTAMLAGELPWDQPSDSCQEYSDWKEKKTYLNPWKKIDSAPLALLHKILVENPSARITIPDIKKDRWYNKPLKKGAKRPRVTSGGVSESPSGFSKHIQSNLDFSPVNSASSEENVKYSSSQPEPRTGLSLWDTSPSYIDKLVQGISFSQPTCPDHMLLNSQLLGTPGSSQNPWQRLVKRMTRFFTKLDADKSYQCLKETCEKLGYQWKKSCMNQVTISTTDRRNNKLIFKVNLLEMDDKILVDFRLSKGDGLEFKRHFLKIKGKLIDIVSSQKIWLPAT
As to the kind of experiment: Inhibition of human recombinant CHK1 at 15 nM related to control ULK1.

The target in assay [9] is Macrophage-stimulating protein receptor (Homo sapiens) (UniProt Q04912). As to the kind of experiment: Inhibition of human recombinant RON at 15 nM in presence of ATP by radiometric assay relative to control.
Chain of Macrophage-stimulating protein receptor (Homo sapiens) (Q04912 25-304 limits assumed): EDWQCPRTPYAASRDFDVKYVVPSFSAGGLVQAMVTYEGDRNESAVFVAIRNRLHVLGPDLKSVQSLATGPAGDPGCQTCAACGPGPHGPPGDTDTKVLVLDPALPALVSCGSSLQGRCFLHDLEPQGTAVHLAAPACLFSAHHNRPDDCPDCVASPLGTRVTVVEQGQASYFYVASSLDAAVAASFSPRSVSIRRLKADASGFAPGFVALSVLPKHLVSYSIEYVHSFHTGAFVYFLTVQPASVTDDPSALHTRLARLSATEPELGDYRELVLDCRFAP
Chain of Macrophage-stimulating protein receptor (Homo sapiens) (Q04912 310-1400 limits assumed): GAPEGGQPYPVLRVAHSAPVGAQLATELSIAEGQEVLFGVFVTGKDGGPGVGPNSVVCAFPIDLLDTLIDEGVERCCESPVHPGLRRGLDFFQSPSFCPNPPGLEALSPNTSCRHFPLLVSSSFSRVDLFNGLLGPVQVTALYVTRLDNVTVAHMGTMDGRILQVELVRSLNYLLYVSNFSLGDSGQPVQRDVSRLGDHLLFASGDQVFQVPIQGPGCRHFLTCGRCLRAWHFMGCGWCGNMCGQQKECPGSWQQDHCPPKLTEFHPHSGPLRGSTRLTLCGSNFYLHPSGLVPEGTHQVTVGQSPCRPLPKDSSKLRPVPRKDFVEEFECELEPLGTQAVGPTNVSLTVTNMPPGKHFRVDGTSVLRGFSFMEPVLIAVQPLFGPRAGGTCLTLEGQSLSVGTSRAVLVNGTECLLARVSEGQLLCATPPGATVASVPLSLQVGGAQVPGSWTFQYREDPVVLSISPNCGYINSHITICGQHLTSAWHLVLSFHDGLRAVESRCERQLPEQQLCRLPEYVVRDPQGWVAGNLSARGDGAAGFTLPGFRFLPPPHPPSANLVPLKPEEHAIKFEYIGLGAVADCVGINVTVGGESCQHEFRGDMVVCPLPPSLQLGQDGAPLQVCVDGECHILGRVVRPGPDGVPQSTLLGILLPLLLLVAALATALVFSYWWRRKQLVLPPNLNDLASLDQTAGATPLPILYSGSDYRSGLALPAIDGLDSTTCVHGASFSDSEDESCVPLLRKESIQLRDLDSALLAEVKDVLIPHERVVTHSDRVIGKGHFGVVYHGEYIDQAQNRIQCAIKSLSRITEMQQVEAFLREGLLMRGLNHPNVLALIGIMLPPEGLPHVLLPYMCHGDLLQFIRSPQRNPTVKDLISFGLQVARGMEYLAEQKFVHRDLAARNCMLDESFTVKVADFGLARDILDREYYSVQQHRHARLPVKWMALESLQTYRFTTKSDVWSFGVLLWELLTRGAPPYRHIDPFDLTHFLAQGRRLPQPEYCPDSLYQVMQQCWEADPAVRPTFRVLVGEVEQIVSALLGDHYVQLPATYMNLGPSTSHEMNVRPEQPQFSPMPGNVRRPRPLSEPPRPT
The target in assay [10] is Dual specificity tyrosine-phosphorylation-regulated kinase 1B (Homo sapiens) (UniProt Q9Y463). Description: Inhibition of human recombinant DYRK1B at 15 nM in presence of ATP by radiometric assay relative to control.
Chain of Dual specificity tyrosine-phosphorylation-regulated kinase 1B (Homo sapiens) (Q9Y463 whole entry, looked up): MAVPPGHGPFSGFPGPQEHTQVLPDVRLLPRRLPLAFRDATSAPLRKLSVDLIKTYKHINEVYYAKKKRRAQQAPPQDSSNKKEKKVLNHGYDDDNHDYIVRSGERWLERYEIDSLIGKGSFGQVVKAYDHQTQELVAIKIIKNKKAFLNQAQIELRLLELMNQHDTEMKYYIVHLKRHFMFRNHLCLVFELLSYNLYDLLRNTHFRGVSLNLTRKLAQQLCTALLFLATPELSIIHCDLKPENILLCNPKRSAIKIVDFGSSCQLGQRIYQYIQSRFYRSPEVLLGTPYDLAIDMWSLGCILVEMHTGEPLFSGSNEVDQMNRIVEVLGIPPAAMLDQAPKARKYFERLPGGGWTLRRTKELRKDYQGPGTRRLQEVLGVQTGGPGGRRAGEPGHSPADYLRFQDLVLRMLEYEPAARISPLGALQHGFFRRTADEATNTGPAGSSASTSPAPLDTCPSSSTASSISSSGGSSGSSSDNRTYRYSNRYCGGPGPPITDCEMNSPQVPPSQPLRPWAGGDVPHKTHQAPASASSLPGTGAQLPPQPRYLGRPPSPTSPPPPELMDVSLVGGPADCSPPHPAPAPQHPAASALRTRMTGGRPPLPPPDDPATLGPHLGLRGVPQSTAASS
Assay [11] concerns the target Serine/threonine-protein kinase 33 (Homo sapiens) (UniProt Q9BYT3). Description: Inhibition of human recombinant STK33 at 15 nM in presence of ATP by radiometric assay relative to control.
The target of assay [12] is Fibroblast growth factor receptor 3 (Homo sapiens) (UniProt P22607). As to the kind of experiment: Inhibition of human recombinant FGFR3 at 15 nM related to control ULK1.
Chain of Fibroblast growth factor receptor 3 (Homo sapiens) (P22607 23-806 limits assumed): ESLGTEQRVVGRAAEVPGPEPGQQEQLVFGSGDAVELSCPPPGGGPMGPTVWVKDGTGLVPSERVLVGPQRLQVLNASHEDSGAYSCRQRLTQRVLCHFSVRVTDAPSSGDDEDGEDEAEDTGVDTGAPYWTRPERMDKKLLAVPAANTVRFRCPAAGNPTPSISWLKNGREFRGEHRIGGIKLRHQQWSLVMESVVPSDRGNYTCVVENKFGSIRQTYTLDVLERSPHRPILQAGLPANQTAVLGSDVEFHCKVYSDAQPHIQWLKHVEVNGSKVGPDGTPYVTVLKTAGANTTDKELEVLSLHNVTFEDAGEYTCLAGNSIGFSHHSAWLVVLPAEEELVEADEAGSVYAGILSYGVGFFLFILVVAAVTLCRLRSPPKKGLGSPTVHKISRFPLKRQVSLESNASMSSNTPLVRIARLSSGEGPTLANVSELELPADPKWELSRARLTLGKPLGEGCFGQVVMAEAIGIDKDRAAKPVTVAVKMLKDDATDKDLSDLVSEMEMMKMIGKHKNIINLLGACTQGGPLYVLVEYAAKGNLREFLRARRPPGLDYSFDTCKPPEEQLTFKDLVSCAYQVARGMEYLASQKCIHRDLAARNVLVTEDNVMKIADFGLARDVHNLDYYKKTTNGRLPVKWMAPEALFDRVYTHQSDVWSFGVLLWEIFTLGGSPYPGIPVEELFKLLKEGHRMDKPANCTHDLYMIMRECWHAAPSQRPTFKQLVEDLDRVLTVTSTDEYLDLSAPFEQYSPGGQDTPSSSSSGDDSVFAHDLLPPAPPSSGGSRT

Chain of Serine/threonine-protein kinase 33 (Homo sapiens) (Q9BYT3 whole entry, looked up): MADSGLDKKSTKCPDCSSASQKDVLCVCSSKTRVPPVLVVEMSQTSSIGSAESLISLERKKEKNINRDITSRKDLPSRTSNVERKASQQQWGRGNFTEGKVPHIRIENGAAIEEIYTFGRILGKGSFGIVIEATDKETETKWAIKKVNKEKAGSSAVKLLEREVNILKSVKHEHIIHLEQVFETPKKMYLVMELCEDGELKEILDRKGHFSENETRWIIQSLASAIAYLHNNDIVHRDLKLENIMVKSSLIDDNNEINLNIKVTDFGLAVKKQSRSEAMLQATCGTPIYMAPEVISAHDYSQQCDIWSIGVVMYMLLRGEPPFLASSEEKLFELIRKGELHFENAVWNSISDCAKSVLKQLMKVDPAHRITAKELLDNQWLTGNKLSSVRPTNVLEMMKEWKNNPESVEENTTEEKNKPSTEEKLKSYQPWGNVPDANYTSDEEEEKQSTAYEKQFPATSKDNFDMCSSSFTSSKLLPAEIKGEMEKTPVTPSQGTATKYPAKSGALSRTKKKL
Chain of Tyrosine-protein kinase Yes (Homo sapiens) (P07947 2-543 limits assumed): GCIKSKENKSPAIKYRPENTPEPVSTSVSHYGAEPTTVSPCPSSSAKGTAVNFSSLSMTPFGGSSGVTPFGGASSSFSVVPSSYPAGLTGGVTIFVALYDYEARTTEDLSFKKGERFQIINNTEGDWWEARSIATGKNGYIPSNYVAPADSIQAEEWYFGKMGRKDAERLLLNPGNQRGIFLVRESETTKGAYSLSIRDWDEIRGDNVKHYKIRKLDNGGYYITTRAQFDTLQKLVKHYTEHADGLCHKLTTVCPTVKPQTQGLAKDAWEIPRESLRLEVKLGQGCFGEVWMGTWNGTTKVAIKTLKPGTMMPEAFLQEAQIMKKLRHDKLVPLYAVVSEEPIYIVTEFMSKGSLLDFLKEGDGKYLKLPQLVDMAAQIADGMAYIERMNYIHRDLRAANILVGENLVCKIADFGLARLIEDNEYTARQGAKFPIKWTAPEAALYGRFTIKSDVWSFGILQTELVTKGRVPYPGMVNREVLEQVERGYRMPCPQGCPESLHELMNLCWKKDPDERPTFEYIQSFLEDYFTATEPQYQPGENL

`O=C(N[C@@H](C1CC1)C(F)(F)F)c1cc(-c2cnn3cc(-c4ccc(F)cc4)cnc23)cs1`: the inhibition in [1] came out at 0%; in [2] it was 0%; in assay [5], 22%. Moreover, the values for the fold change (FC) in assay [3], in assay [4] and in assay [6] were 0.32, 0 and 0, respectively.

Turning to `CNC(=O)c1ccccc1Oc1nc(Nc2cc(OC)c(OC)c(OC)c2)ncc1Br`, the fold change (FC) in assay [7] was determined as 0.

For the compound `CC(C)[C@H](NC(=O)c1cc(-c2cnn3cc(-c4ccc(OCCN5CCCCC5)cc4)cnc23)cs1)C(F)(F)F`, the fold change (FC) in assay [8] and in [12] was 0 throughout. The inhibition in assay [9] was 2%; in [10], 65%; in [11], 16%.

The values above are taken from ChEMBL document CHEMBL5653631, “A Potent and Selective ULK1 Inhibitor Suppresses Autophagy and Sensitizes Cancer Cells to Nutrient Stress” (iScience, 2018).
